In ChEMBL document CHEMBL1806370, “Development of novel naphthalimide derivatives and their evaluation as potential melanoma therapeutics” (Eur J Med Chem, 2011):
pIC50: −log10 of the molar value.

Legend:
UACC-903 [1] = experiment: Induction of apoptosis in human UACC-903 cells assessed as early apoptotic cells at 1 uM after 24 hrs using annexin-V-PE/7-AAD double staining by flow cytometry; format: functional
Summary of the method: (§1)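 UACC 903 cells were exposed 24 h at 37 °C to 1, 5 or 25 µM, with DMSO as control. Cells were harvested, washed twice in cold PBS and resuspended at 1×10^6 cells/mL in binding buffer. They were stained with 7-AAD plus PE Annexin V for 20 min at room temperature in the dark and run by flow cytometry within 1 h. Gating: double-negative live, 7-AAD+ dead, Annexin V+/7-AAD− early apoptotic. Three separate experiments.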

UACC-903 [2] = experiment: Induction of apoptosis in human UACC-903 cells assessed as non-viable cells at 25 uM after 24 hrs using annexin-V-PE/7-AAD double staining by flow cytometry; format: functional; summary of the method: as §1
[3] = Cytotoxicity against human SK-MEL-37 cells after 24 hrs by MTS assay; format: functional, cell-based
Summary of the method: (§2)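 Cells in DMEM with 10% FBS at 37 °C and 5% CO2 were plated at 5×10^3 per well and grown 24 h. They were then exposed 24 or 72 h to 0.5, 1, 5, 10, 25 and 50 µM, with final DMSO 0.5% and DMSO controls. MTS/PMS was added for 4 h at 37 °C. A492 was read with the medium blank subtracted and expressed as % of control. IC50 was taken from three independent experiments (mean ± S.E.).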

UACC-903 [4] = experiment: Induction of apoptosis in human UACC-903 cells assessed as late apoptotic cells at 5 uM after 24 hrs using annexin-V-PE/7-AAD double staining by flow cytometry; format: functional; summary of the method: as §1
UACC-903 [5] = experiment: Induction of apoptosis in human UACC-903 cells assessed as non-viable cells at 1 uM after 24 hrs using annexin-V-PE/7-AAD double staining by flow cytometry; format: functional; summary of the method: as §1
UACC-903 [6] = experiment: Cytotoxicity against human UACC-903 cells after 72 hrs by MTS assay; format: functional, cell-based; conditions: UACC-903, 72 h; summary of the method: as §2
[7] = Cytotoxicity against human A375-S2 cells after 72 hrs by MTS assay; format: functional, cell-based; conditions: A375-S2, 72 h; summary of the method: as §2
UACC-903 [8] = experiment: Induction of apoptosis in human UACC-903 cells assessed as late apoptotic cells at 25 uM after 24 hrs using annexin-V-PE/7-AAD double staining by flow cytometry; format: functional; summary of the method: as §1
Mus musculus [9] = experiment: Systemic toxicity in Swiss Webster mouse assessed as mortality at 10 mg/kg, ip administered every day for 28 days; format: organism-based; parameters: dose 10 mg/kg, route intraperitoneal; conditions: in vivo, 672 h
Summary of the method: (§3)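 Swiss Webster mice, n = 4 per group, dosed i.p. once daily for 28 days at 5, 7.5, 10 or 15 mg/kg body weight. Body weight recorded twice per week; deaths noted over the dosing period.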

UACC-903 [10] = experiment: Cytotoxicity against human UACC-903 cells assessed as decrease in cell viability after 24 hrs by MTS assay; format: functional, cell-based; summary of the method: as §2
UACC-903 [11] = experiment: Cytotoxicity against human UACC-903 cells after 24 hrs by MTS assay; format: functional, cell-based; conditions: UACC-903, 24 h; summary of the method: as §2
Mus musculus [12] = experiment: Systemic toxicity in Swiss Webster mouse assessed as mortality at 15 mg/kg, ip administered every day for 28 days; format: organism-based; parameters: dose 15 mg/kg, route intraperitoneal; conditions: in vivo, 672 h; summary of the method: as §3
SK-MEL-37 (Homo sapiens) [13] = experiment: Cytotoxicity against human SK-MEL-37 cells assessed as decrease in cell viability after 24 hrs by MTS assay
Mus musculus [14] = experiment: Systemic toxicity in Swiss Webster mouse assessed as weight loss at 10 mg/kg, ip administered every day for 28 days; format: organism-based; parameters: dose 10 mg/kg, route intraperitoneal; conditions: in vivo, 672 h; summary of the method: as §3
1205Lu [15] = experiment: Cytotoxicity against human 1205 Lu cells assessed as decrease in cell viability after 72 hrs by MTS assay; format: functional, cell-based; summary of the method: as §2
UACC-903 [16] = experiment: Induction of apoptosis in human UACC-903 cells assessed as viable cells at 25 uM after 24 hrs using annexin-V-PE/7-AAD double staining by flow cytometry; format: functional; conditions: UACC-903, 24 h, read-out: Activity; summary of the method: as §1
UACC-903 [17] = experiment: Induction of apoptosis in human UACC-903 cells assessed as viable cells at 5 uM after 24 hrs using annexin-V-PE/7-AAD double staining by flow cytometry; format: functional; conditions: UACC-903, 24 h, read-out: Activity; summary of the method: as §1
UACC-903 [18] = experiment: Induction of apoptosis in human UACC-903 cells assessed as non-viable cells at 5 uM after 24 hrs using annexin-V-PE/7-AAD double staining by flow cytometry; format: functional; summary of the method: as §1
Mus musculus [19] = experiment: Systemic toxicity in athymic Harlan Sprague-Dawley nude mouse xenografted with human UACC-903 cells assessed as reduction in body weight at 8.5 to 10 mg/kg, ip administered thrice a week for 24 days; format: organism-based; parameters: dose 8.5-10 mg/kg, route intraperitoneal; conditions: in vivo, 576 h
Summary of the method: (§4)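 Female athymic nude mice, 4–6 weeks old, received 5×10^6 UACC 903 cells s.c. in DMEM/10% FBS above both rib cages. After six days they were randomized at 5 mice/group, 2 tumors/mouse. Dosing was i.p. Mon/Wed/Fri, with one arm dosed daily; controls got DMSO vehicle. Tumor dimensions (calipers, mm³) and body weight were recorded three times weekly.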

UACC-903 [20] = experiment: Antitumor activity against human UACC-903 cells xenografted in athymic Harlan Sprague-Dawley nude mouse assessed as reduction in tumor growth at 8.5 to 10 mg/kg, ip administered thrice per week for 24 days measured after 21 days; format: functional; conditions: dose mg/kg 8.5-10; route intraperitoneal; summary of the method: as §4
SK-MEL-37 (Homo sapiens) [21] = experiment: Cytotoxicity against human SK-MEL-37 cells assessed as decrease in cell viability after 72 hrs by MTS assay
UACC-903 [22] = experiment: Induction of apoptosis in human UACC-903 cells assessed as viable cells at 1 uM after 24 hrs using annexin-V-PE/7-AAD double staining by flow cytometry; format: functional; conditions: UACC-903, 24 h, read-out: Activity; summary of the method: as §1
UACC-903 [23] = experiment: Cytotoxicity against human UACC-903 cells assessed as decrease in cell viability after 72 hrs by MTS assay; format: functional, cell-based; summary of the method: as §2
A375-S2 [24] = experiment: Cytotoxicity against human A375-S2 cells assessed as decrease in cell viability after 24 hrs by MTS assay; format: functional, cell-based; summary of the method: as §2
UACC-903 [25] = experiment: Induction of apoptosis in human UACC-903 cells assessed as late apoptotic cells at 1 uM after 24 hrs using annexin-V-PE/7-AAD double staining by flow cytometry; format: functional; summary of the method: as §1
[26] = Cytotoxicity against human A375-S2 cells after 24 hrs by MTS assay; format: functional, cell-based; conditions: A375-S2, 24 h; summary of the method: as §2
[27] = Cytotoxicity against human SK-MEL-37 cells after 72 hrs by MTS assay; format: functional, cell-based; summary of the method: as §2
[28] = Cytotoxicity against human 1205 Lu cells after 72 hrs by MTS assay; format: functional, cell-based; summary of the method: as §2
UACC-903 [29] = experiment: Induction of apoptosis in human UACC-903 cells assessed as early apoptotic cells at 25 uM after 24 hrs using annexin-V-PE/7-AAD double staining by flow cytometry; format: functional; summary of the method: as §1
UACC-903 [30] = experiment: Induction of apoptosis in human UACC-903 cells assessed as increase in apoptotic cells after 24 hrs using annexin-V-PE/7-AAD double staining by flow cytometry; format: functional, cell-based; summary of the method: as §1
[31] = Cytotoxicity against human 1205 Lu cells after 24 hrs by MTS assay; format: functional, cell-based; summary of the method: as §2
A375-S2 [32] = experiment: Cytotoxicity against human A375-S2 cells assessed as decrease in cell viability after 72 hrs by MTS assay; format: functional, cell-based; summary of the method: as §2
UACC-903 [33] = experiment: Induction of apoptosis in human UACC-903 cells assessed as early apoptotic cells at 5 uM after 24 hrs using annexin-V-PE/7-AAD double staining by flow cytometry; format: functional; summary of the method: as §1
1205Lu [34] = experiment: Cytotoxicity against human 1205 Lu cells assessed as decrease in cell viability after 24 hrs by MTS assay; format: functional, cell-based; summary of the method: as §2
Mus musculus [35] = experiment: Systemic toxicity in Swiss Webster mouse assessed as reduction in body weight at 10 mg/kg, ip administered daily for 28 days; parameters: scale not given: the % may be the effect or the level left; conditions: in vivo, 672 h
Mus musculus [36] = experiment: Systemic toxicity in athymic Harlan Sprague-Dawley nude mouse xenografted with human UACC-903 cells assessed as mortality at 10 mg/kg, ip administered daily for 28 days; format: organism-based; parameters: dose 10 mg/kg, route intraperitoneal; conditions: in vivo, 672 h

SMILES | Activity (UACC-903 [1]) | Activity (UACC-903 [2]) | pIC50 [3] | Activity (UACC-903 [4]) | Activity (UACC-903 [5]) | pIC50 (UACC-903 [6]) | pIC50 [7] | Activity (UACC-903 [8]) | Activity (Mus musculus [9]) | Activity (UACC-903 [10]) | pIC50 (UACC-903 [11]) | Activity (Mus musculus [12]) | Activity (SK-MEL-37 (Homo sapiens) [13]) | Activity (Mus musculus [14]) | Activity (1205Lu [15]) | viability at 25 µM (UACC-903 [16]) | viability at 5 µM (UACC-903 [17]) | Activity (UACC-903 [18]) | Activity (Mus musculus [19]) | growth inhibition (GI) (UACC-903 [20]) | further results
O=C1c2cccc3cccc(c23)C(=O)N1CCCCCCN=C=S | 12.9% | 1.15% | 5.51 | 28.7% | 2.99% | 5.12 | 5.45 | 8.56% | Non-toxic | Dose-dependent effect | 5.04 | Toxic | Dose-dependent effect | Non-toxic | Dose-dependent effect | 18.7% | 19.6% | 2.11% | Non-toxic | 50% | Activity (SK-MEL-37 (Homo sapiens) [21]): Dose-dependent effect; viability at 1 µM (UACC-903 [22]): 77.8%; Activity (UACC-903 [23]): Dose-dependent effect; Activity (A375-S2 [24]): Dose-dependent effect; Activity (UACC-903 [25]): 6.25%; pIC50 [26]: 5.29; pIC50 [27]: 5.78; pIC50 [28]: 5.28; Activity (UACC-903 [29]): 71.6%; Activity (UACC-903 [30]): Dose-dependent effect; pIC50 [31]: 4.94; Activity (A375-S2 [32]): Dose-dependent effect; Activity (UACC-903 [33]): 49.6%; Activity (1205Lu [34]): Dose-dependent effect
O=C1c2cccc3cccc(c23)C(=O)N1CCCCN=C=S | 21.1% | 6.43% | 5.41 | 16% | 6.42% | 5.29 | 5.46 | 19.3% | Non-toxic | Dose-dependent effect | 4.97 | Toxic | Dose-dependent effect | Non-toxic | Dose-dependent effect | 22.5% | 39.4% | 9.69% | Non-toxic | 30% | Activity (SK-MEL-37 (Homo sapiens) [21]): Dose-dependent effect; viability at 1 µM (UACC-903 [22]): 62.7%; Activity (UACC-903 [23]): Dose-dependent effect; Activity (A375-S2 [24]): Dose-dependent effect; Activity (UACC-903 [25]): 9.79%; pIC50 [26]: 5.16; pIC50 [27]: 5.67; pIC50 [28]: 5.52; Activity (UACC-903 [29]): 51.7%; Activity (UACC-903 [30]): Dose-dependent effect; pIC50 [31]: 5.31; Activity (A375-S2 [32]): Dose-dependent effect; Activity (UACC-903 [33]): 34.9%; Activity (1205Lu [34]): Dose-dependent effect
O=C1c2cccc3cc([N+](=O)[O-])cc(c23)C(=O)N1CCN=C=S | 17.9% | 0.19% | 5.54 | 11.9% | 1.39% | 5.26 | 5.55 | 18.6% | Non-toxic | Dose-dependent effect | 5.08 | Toxic | Dose-dependent effect | Non-toxic | Dose-dependent effect | 1.4% | 64.7% | 1.23% | Non-toxic | 60% | Activity (Mus musculus [35]): 10%; Activity (SK-MEL-37 (Homo sapiens) [21]): Dose-dependent effect; viability at 1 µM (UACC-903 [22]): 72.9%; Activity (UACC-903 [23]): Dose-dependent effect; Activity (A375-S2 [24]): Dose-dependent effect; Activity (UACC-903 [25]): 7.83%; pIC50 [26]: 5.10; pIC50 [27]: 5.76; pIC50 [28]: 5.41; Activity (UACC-903 [29]): 79.8%; Activity (UACC-903 [30]): Dose-dependent effect; pIC50 [31]: 5.24; Activity (A375-S2 [32]): Dose-dependent effect; Activity (Mus musculus [36]): Non-toxic; Activity (UACC-903 [33]): 22.2%; Activity (1205Lu [34]): Dose-dependent effect
